Bioassay records as filed in PubChem.
Shown are actives, neighbours in structure and some others; about 3.9% of the full set was active somewhere.
CHO parental Ca: ATP-evoked calcium signal inhibitors, parental CHO, primary screen, counter-screen for OX1R antagonist project, cell-based, fluorescence, Fluo-8 calcium dye; inhibition, % at 5.6 µM; parental CHO-K1, ATP-induced calcium, Fluo-8 fluorescence; 0.63% of 330,000 active;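 active = inhibition above that plate's mean sample inhibition plus 3 SD, cut at about 26% in these data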
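Material: Parental CHO cells | Reagent: ATP | Compound dosing: Single nominal dose of 5.6 µM per compound | Detection: Intracellular calcium via Fluo-8 no-wash fluorescent dye | Read-out: % inhibition of ATP-induced calcium mobilization | Benchmarks: Low control ATP plus DMSO, high control DMSO only | Replicates: Singlicate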
OX1R antag-1: antagonists of human orexin 1 receptor (OX1R) | OX1R-expressing cells, FRET antagonist read-out | inhibition, % at 6.6 µM | AID 485270, 2010 | 1.8% of 330,000 active; in the data active = inhibition mostly above about 38%, no sharp cut-off; inactive = mostly below about 40%
Target sequence (O43613 whole entry, looked up): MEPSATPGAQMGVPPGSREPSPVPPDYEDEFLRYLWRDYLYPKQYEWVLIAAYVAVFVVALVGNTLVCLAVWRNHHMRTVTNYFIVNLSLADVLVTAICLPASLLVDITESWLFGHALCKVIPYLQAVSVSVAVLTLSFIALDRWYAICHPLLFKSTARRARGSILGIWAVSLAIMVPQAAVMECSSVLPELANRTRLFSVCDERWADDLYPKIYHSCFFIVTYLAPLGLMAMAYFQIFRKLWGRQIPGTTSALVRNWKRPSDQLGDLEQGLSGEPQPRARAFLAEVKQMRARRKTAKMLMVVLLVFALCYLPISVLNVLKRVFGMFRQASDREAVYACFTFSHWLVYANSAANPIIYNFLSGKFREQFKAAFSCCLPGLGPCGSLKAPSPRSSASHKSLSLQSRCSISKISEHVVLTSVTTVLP
TAAR1 antagonist: human TAAR1 antagonists, primary screen, Fluo-8 calcium fluorescence, CHO RD-HGA16 cells; antagonist; inhibition, % at 3 µM; 1.5% of 360,000 active; AID 624466, 2012;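 active = inhibition above a per-plate cutoff, the mean inhibition of test compounds on that plate plus 3 SD, cut at about 49% in these data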
Target sequence (Q96RJ0 whole entry, looked up): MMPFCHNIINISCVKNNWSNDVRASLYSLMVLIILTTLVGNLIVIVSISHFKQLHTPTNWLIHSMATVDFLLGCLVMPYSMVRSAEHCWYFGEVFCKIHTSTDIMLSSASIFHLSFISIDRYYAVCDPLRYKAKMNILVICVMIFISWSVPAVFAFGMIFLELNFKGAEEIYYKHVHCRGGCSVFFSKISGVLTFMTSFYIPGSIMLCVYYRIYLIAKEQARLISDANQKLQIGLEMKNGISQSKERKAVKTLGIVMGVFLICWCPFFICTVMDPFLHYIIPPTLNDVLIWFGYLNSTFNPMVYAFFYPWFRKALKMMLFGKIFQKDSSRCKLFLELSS
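Test system – hTAAR1-expressing CHO RD-HGA16 cells, Gα16-coupled · Also added – β-PEA at EC80 concentration, post-compound challenge · Compound – 3 µM, single point · Incubation – dye loading 75 min at 37 °C, then 30 min room temperature · Measured by – Fluo-8 intracellular calcium dye fluorescence, real-time kinetic reads · Benchmarks – vehicle and agonist controls · Replicates – singlicate, one well per test compound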
TAAR1 agonist: human TAAR1 agonists, primary screen, Fluo-8 calcium fluorescence, CHO RD-HGA16 cells; AID 624467, 2012; Trace amine-associated receptor 1 (Homo sapiens), Q96RJ0; 0.99% of 360,000 active; activation, % at 3 µM; vehicle wells 0%, saturating PEA agonist 100%;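 active = activation above the mean activation of all test compounds in the run plus 3 SD, cut at about 38% in these data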
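Assay system – CHO-derived RD-HGA16 cells with stable Gα16 and human TAAR1 · Compound dosing – one-point dosing at 3 µM (nominal) · Incubation – 17-24 h seeding, 75 min 37 °C dye, 30 min RT · Measured by – kinetic Fluo-8 calcium fluorescence · Control set – DMSO vehicle as 0%, PEA at EC100 as 100% · Repeats – single well for each compound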
OX1R antag-2: OX1R (HCRTR1) antagonists, primary screen, fluorescence, CHO/OX1R cells, Fluo-8 calcium, orexin A; inhibition, % at 5 µM; Orexin/Hypocretin receptor type 1 (Homo sapiens), O43613; AID 434989, 2010; Fluo-8 calcium fluorescence; 0.43% of 330,000 active;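 active = inhibition above its plate's threshold, mean inhibition of all tested compounds on the plate plus 3 SD, cut at about 37% in these data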
TAAR1 ag conf: human TAAR1 agonists, retest of hits, confirmation, Fluo-8 calcium fluorescence, CHO RD-HGA16 cells; scaled: DMSO 0%, maximal phenethylamine 100%; AID 651783, 2012; activation, % at 3 µM; 82% of 2,400 active; shares compounds with TAAR1 agonist;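 active = activation above a cutoff set at the run's mean compound activation plus 3 SD, cut at about 39% in these data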
Ga16 nonsel ag: nonselective calcium mobilization agonists, CHO-Ga16 cells, counter-screen for hTAAR1 agonist project, cell-based, fluorescence, CHO-Ga16 parental line; shares compounds with TAAR1 agonist; Fluo-8 calcium fluorescence; normalized to maximal ATP response, DMSO zero; activation, % at 3 µM; 50% of 2,400 active;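 active = activation above the run cutoff, the mean activation over all tested wells plus 3 SD, cut at about 12% in these data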
TAAR1 desens: TAAR1 desensitization by agonist hits, confirmation, counter-screen for TAAR1 agonist project, cell-based, fluorescence, tachyphylaxis. shares compounds with TAAR1 agonist. CHO RD-HGA16 hTAAR1, Fluo-8 calcium, beta-PEA response inhibition. inhibition, % at 3 µM. 46% of 2,400 active. AID 651951, 2012;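 active = inhibition above the run cutoff, the mean inhibition of all test compounds plus 3 SD, cut at about 49% in these data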;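 note: beta-PEA stimulus applied at its EC80; loss of beta-PEA calcium signal after compound pretreatment read as receptor desensitization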
Ga16 nonsel ant: inhibition of ATP-evoked calcium response in CHO-Ga16 cells, counter-screen for TAAR1 agonist project, cell-based, fluorescence. 39% of 2,400 active. CHO-Ga16 ATP-induced calcium, Fluo-8 fluorescence. shares compounds with TAAR1 agonist. inhibition, % at 3 µM;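 active = inhibition above the plate's mean compound inhibition plus 3 SD, computed per plate, cut at about 22% in these data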
Each line names hits and unclear results; the compound was inactive in the other large screens (follow-up assays come after a bar, where shown).

O=C(NCc1cc(Cl)cc(Cl)c1)c1ccc2nc([C@@H]3O[C@H](CO)[C@@H](O)[C@H]3O)[nH]c2c1	none (no result: CHO parental Ca, OX1R antag-1, OX1R antag-2)
CN(C)c1ccc(N=C/C=C2\N(C)c3ccccc3C2(C)C)cc1	TAAR1 agonist 47 | TAAR1 ag conf 74 | Ga16 nonsel ag 14 | TAAR1 desens inactive | Ga16 nonsel ant inactive
CCC1(c2ccc(F)cc2)NC(=O)N(CC(=O)N2c3ccccc3CC2C)C1=O (stereo unspecified)	TAAR1 agonist 76 | TAAR1 ag conf 84 | Ga16 nonsel ag 47 | TAAR1 desens inactive | Ga16 nonsel ant 30
COc1ccc(NC(=O)c2ccc(C(=O)c3ccccc3)o2)cc1	TAAR1 antagonist 57, TAAR1 agonist 67 | TAAR1 ag conf inactive | Ga16 nonsel ag inactive | TAAR1 desens inactive | Ga16 nonsel ant inactive
COc1ccc(S(=O)(=O)N(CC(=O)NCCSc2ccccn2)c2ccccc2)cc1	none
Cc1ccc(S(=O)(=O)N2CCC(=O)N([C@H](COC(=O)Nc3ccccc3)Cc3ccccc3)CC2)cc1	none (no result: CHO parental Ca, OX1R antag-1, OX1R antag-2)
C[C@@H](c1ccccc1)N1C[C@@H](COCc2ccccc2)Oc2cc(N3CC[C@@H](N(C)C)C3)ccc2S1(=O)=O	none (no result: CHO parental Ca, OX1R antag-1, OX1R antag-2)
O=C(COC(=O)c1cc2ccccc2cc1O)NCc1ccccc1	TAAR1 antagonist 83, TAAR1 agonist 87 | TAAR1 ag conf inactive | Ga16 nonsel ag 29 | TAAR1 desens inactive | Ga16 nonsel ant 22
CN1[C@@H](Cc2ccccc2)COc2cc(N3CCSCC3)ccc2S1(=O)=O	none (no result: CHO parental Ca, OX1R antag-1, OX1R antag-2)
O=C(Nc1ccc(F)cc1)Nc1cccnc1	TAAR1 agonist 64 (no result: CHO parental Ca, OX1R antag-1, OX1R antag-2) | TAAR1 ag conf 81 | Ga16 nonsel ag inactive | TAAR1 desens inactive | Ga16 nonsel ant inactive
COc1ccc(CC(=O)Nc2nc(OCC(F)(F)F)cnc2-c2ccc(Cl)cc2Cl)cc1	none (no result: CHO parental Ca, OX1R antag-1, OX1R antag-2)
COc1ccc(-c2csc(NC(=O)c3ccccc3S(C)(=O)=O)n2)cc1	none
Cc1ccccc1CS(=O)(=O)Cc1ccc(C(=O)NCCc2ccccc2)o1	TAAR1 agonist 72 | TAAR1 ag conf 48 | Ga16 nonsel ag inactive | TAAR1 desens inactive | Ga16 nonsel ant 22
Cc1ccc(Cn2c(CN(C)Cc3ccccc3)nc3c2c(=O)n(C)c(=O)n3C)cc1	TAAR1 agonist 70 | TAAR1 ag conf 40 | Ga16 nonsel ag 26 | TAAR1 desens inactive | Ga16 nonsel ant inactive
COC1=CC(C)C2CC3OC(O)CC4C(C)=C(OC)C(=O)C(C2(C)C1=O)C34C (stereo unspecified)	none (no result: CHO parental Ca, OX1R antag-1, OX1R antag-2)
Cc1ccccc1-c1csc(C(C)(O)c2ccc(F)c(F)c2)n1 (stereo unspecified)	none (no result: CHO parental Ca, OX1R antag-1, OX1R antag-2)
Cn1c2c(c(=O)n(C)c1=O)CS(=O)c1ccccc1N2 (stereo unspecified)	none (no result: CHO parental Ca, OX1R antag-1, OX1R antag-2)
N#Cc1ccc(OCCCN2CCC(C(O)(c3ccccc3)c3ccccc3)CC2)cc1	TAAR1 agonist 40 (no result: CHO parental Ca, OX1R antag-1, OX1R antag-2) | TAAR1 ag conf 54 | Ga16 nonsel ag 18 | TAAR1 desens inactive | Ga16 nonsel ant inactive
Clc1ccccc1-c1nnc2sc(-c3ccncc3)nn12	none
O=C(COC(=O)c1cc2ccccc2cc1O)Nc1cccnc1Cl	TAAR1 agonist 48 | TAAR1 ag conf inactive | Ga16 nonsel ag inactive | TAAR1 desens inactive | Ga16 nonsel ant inactive
O=C(COC(=O)c1ccc(O)cc1O)NC(=O)Cc1ccccc1	TAAR1 antagonist 61, TAAR1 agonist 143 (no result: CHO parental Ca, OX1R antag-1, OX1R antag-2) | TAAR1 ag conf 134 | Ga16 nonsel ag 71 | TAAR1 desens 88 | Ga16 nonsel ant 42
N=C(N)SCc1ccccc1Cl	TAAR1 agonist 72 | TAAR1 ag conf 82 | Ga16 nonsel ag inactive | TAAR1 desens 73 | Ga16 nonsel ant inactive
O=C(Oc1c(Cl)cc(Cl)c2cccnc12)c1cccs1	none
Cc1cc(N/N=C/c2ccccc2O)c2ccccc2n1	none (no result: TAAR1 antagonist, TAAR1 agonist) | Ga16 nonsel ag inactive | Ga16 nonsel ant inactive
CCC1(c2ccc(F)cc2)NC(=O)N(CC(=O)c2cc(C)n(C3CC3)c2C)C1=O (stereo unspecified)	TAAR1 antagonist 58, TAAR1 agonist 103 | TAAR1 ag conf 98 | Ga16 nonsel ag 51 | TAAR1 desens 52 | Ga16 nonsel ant 32
Cc1cc(C2=NNC(=NCCc3ccccc3)SC2)c(C)n1CC1CCCO1 (stereo unspecified)	TAAR1 antagonist 68, TAAR1 agonist 83 | TAAR1 ag conf 85 | Ga16 nonsel ag inactive | TAAR1 desens 57 | Ga16 nonsel ant inactive
Cc1ccc2[nH]c(=O)c(CN(CCc3ccccc3)C(c3nnnn3Cc3ccco3)C(C)C)cc2c1 (stereo unspecified)	TAAR1 agonist 71 | TAAR1 ag conf 62 | Ga16 nonsel ag inactive | TAAR1 desens inactive | Ga16 nonsel ant inactive
O=C(N/N=C/c1cn(-c2cccs2)nc1-c1ccccc1)c1ccccc1Cl	none
O=C(Nc1ccc2c(c1)C(=O)N(c1ccccc1)C2=O)c1cccs1	TAAR1 agonist 57 | TAAR1 ag conf 46 | Ga16 nonsel ag 25 | TAAR1 desens inactive | Ga16 nonsel ant inactive
O=C(Nc1ccccc1)Nc1ccc(Oc2cccnc2)nc1	TAAR1 agonist 67 | TAAR1 ag conf 90 | Ga16 nonsel ag 12 | TAAR1 desens 80 | Ga16 nonsel ant inactive
COc1ccc(CC(=O)Nc2ccc(NC(=O)c3ccccc3F)cc2)cc1	CHO parental Ca 58, TAAR1 antagonist 99, TAAR1 agonist 109 | TAAR1 ag conf 60 | Ga16 nonsel ag 35 | TAAR1 desens inactive | Ga16 nonsel ant inactive
